Experimental data published in ChEMBL document CHEMBL1134624, “Potent and selective ET-A antagonists. 1. Syntheses and structure-activity relationships of N-(6-(2-(aryloxy)ethoxy)-4-pyrimidinyl)sulfonamide derivatives” (J Med Chem, 2001).

What follows are compounds tested against T1, Endothelin receptor type B (Homo sapiens, UniProt P24530) (assay: Ability to inhibit specific binding of [125I]- -ET-1 to human GH cells which express endothelin B receptor). Settings: not given.
T1 sequence (P24530 whole entry): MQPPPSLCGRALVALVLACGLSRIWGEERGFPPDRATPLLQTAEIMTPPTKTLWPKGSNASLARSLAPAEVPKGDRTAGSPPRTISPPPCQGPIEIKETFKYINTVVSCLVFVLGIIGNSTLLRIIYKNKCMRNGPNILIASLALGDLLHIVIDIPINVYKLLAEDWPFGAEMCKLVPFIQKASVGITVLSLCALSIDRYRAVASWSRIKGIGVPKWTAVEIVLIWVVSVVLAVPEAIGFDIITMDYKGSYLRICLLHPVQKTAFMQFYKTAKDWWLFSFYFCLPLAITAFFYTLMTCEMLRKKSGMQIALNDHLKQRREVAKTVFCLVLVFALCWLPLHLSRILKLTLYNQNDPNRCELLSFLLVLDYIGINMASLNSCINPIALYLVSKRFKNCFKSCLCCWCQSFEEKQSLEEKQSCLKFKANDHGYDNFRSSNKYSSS
Assay type: cell-based

| IC50 | SMILES |
| --- | --- |
| 1100 nM | COc1cccc(Oc2c(NS(=O)(=O)c3ccc(C(C)(C)C)cc3)ncnc2OCCO)c1 |

Each compound was assayed against T2, Endothelin-1 receptor (Rattus norvegicus, UniProt P26684) (assay: In vitro for specific binding of [125I]ET1 to A10 cell expressed in endothelin A receptor). Settings: not given.
T2 sequence (P26684 whole entry): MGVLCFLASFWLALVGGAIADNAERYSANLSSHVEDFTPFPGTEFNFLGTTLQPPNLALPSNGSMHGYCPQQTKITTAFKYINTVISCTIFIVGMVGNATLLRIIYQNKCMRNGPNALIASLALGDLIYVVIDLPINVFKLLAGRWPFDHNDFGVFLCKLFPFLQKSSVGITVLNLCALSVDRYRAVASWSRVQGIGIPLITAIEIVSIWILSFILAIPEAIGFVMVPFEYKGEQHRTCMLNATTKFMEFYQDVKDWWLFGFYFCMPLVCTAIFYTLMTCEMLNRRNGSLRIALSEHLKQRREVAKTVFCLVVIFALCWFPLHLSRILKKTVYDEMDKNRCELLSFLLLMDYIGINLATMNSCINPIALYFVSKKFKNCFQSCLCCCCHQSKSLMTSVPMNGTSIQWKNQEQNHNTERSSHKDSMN
Assay type: cell-based

| IC50 | SMILES |
| --- | --- |
| 230 nM | COc1cccc(Oc2c(NS(=O)(=O)c3ccc(C(C)(C)C)cc3)ncnc2OCCO)c1 |
| 1.4 nM | COc1ccccc1Oc1c(NS(=O)(=O)c2ccc(C(C)(C)C)cc2)nc(-c2ncccn2)nc1OCCO [BOSENTAN SODIUM] |

What follows are compounds tested against T3, Endothelin-1 receptor (Sus scrofa, UniProt Q29010) (assay: In vitro inhibition of [125I]ET1 binding to Endothelin A receptor in porcine aortic membrane from endothelial cells). Settings: in the assay text read “with endothelium removed” for “from endothelial cells”.
T3 sequence (Q29010 whole entry): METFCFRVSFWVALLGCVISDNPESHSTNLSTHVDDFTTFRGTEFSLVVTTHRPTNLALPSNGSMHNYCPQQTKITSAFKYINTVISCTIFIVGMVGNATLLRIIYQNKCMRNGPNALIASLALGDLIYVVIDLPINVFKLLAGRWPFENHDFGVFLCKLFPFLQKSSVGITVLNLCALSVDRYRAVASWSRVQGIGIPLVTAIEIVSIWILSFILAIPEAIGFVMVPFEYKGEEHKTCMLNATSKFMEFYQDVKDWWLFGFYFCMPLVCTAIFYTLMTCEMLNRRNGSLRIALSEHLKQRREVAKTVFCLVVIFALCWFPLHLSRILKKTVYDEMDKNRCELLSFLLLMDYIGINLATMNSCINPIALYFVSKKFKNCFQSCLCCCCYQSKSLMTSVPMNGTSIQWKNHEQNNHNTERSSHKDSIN
Assay type: cell membranes
In short: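 Endothelium-free porcine aorta homogenized in 10 mM MOPS (pH 7.4) with 20% sucrose. Membranes spun 1000g 15 min, then supernatant 90000g 45 min, and resuspended in 5 mM HEPES-Tris. Incubated with 20 pM final 125I-ET-1 and graded compound concentrations in 50 mM Tris-HCl pH 7.4, 0.1% BSA, protease inhibitors, EDTA, 2 h at 25 °C. Filtered, washed, gamma-counted.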

| SMILES | IC50 |
| --- | --- |
| COc1ccc(S(=O)(=O)Nc2ncnc(OCCOc3ncc(Br)cn3)c2-c2ccc(C)cc2)cc1 | 0.76 nM |
| COc1cccc(Oc2c(NS(=O)(=O)c3ccc(C(C)(C)C)cc3)ncnc2OCCOc2cccnn2)c1 | 51.4 nM |
| COc1cccc(Oc2c(NS(=O)(=O)c3ccc(C(C)(C)C)cc3)ncnc2OCCOc2nccc(C)n2)c1 | 39.4 nM |
| COc1ccccc1Oc1c(NS(=O)(=O)c2ccc(C(C)(C)C)cc2)ncnc1OCCOc1ncc(SC)cn1 | 0.37 nM |
| Cc1ccc(-c2c(NS(=O)(=O)c3cccs3)ncnc2OCCOc2ncc(Br)cn2)cc1 | 3.1 nM |
| COc1cccc(Oc2c(NS(=O)(=O)c3ccc(C(C)(C)C)cc3)ncnc2OCCOc2cnc3ccccc3n2)c1 | 45.4 nM |
| Cc1ccc(-c2c(NS(=O)(=O)c3ccc(C(F)(F)F)cc3)ncnc2OCCOc2ncc(Br)cn2)cc1 | 1.4 nM |
| CSc1cnc(OCCOc2ncnc(NS(=O)(=O)c3ccc(C(C)(C)C)cc3)c2-c2ccc(C(C)C)cc2)nc1 | 1.2 nM |
| Cc1ccc(-c2c(NS(=O)(=O)c3ccc(I)cc3)ncnc2OCCOc2ncc(Br)cn2)cc1 | 1 nM |
| CSc1cnc(OCCOc2ncnc(NS(=O)(=O)c3ccc(C(C)(C)C)cc3)c2-c2ccc3ccccc3c2)nc1 | 0.29 nM |
| COc1cccc(Oc2c(NS(=O)(=O)c3ccc(C(C)(C)C)cc3)ncnc2OCCOc2nccc3ccccc23)c1 | > 100 nM |
| Cc1ccc(-c2c(NS(=O)(=O)c3cccc4ccccc34)ncnc2OCCOc2ncc(Br)cn2)cc1 | 22 nM |
| COc1cccc(Oc2c(NS(=O)(=O)c3ccc(C(C)(C)C)cc3)ncnc2OCCOCc2ccccc2)c1 | 170 nM |
| Cc1ccc(-c2c(NS(=O)(=O)c3ccc(C(C)(C)C)cc3)ncnc2OCCOc2ncccn2)cc1 | 0.11 nM |
| COc1cccc(Oc2c(NS(=O)(=O)c3ccc(C(C)(C)C)cc3)ncnc2OCCOc2nccs2)c1 | 12 nM |
| COc1ccccc1Oc1c(NS(=O)(=O)c2ccc(C(C)(C)C)cc2)nc(-c2ncccn2)nc1OCCO [BOSENTAN SODIUM] | 7.5 nM |

More lines, now with the values ahead:

| IC50 | SMILES |
| --- | --- |
| 65 nM | COc1cccc(Oc2c(NS(=O)(=O)c3ccc(C(C)(C)C)cc3)ncnc2OCCOc2ccccc2)c1 |
| < 0.001 nM | Cc1ccc(-c2c(NS(=O)(=O)c3ccc(C(C)(C)C)cc3)ncnc2OCCOc2ncc(Br)cn2)cc1 [listing 1 of 2 here] |
| 8.8 nM | COc1cccc(Oc2c(NS(=O)(=O)c3ccc(C(C)(C)C)cc3)ncnc2OCCOc2ccccn2)c1 |
| 0.028 nM | COc1cccc(-c2c(NS(=O)(=O)c3ccc(C(C)(C)C)cc3)ncnc2OCCOc2ncc(SC)cn2)c1 |
| 160 nM | COc1cccc(Oc2c(NS(=O)(=O)c3ccc(C(C)(C)C)cc3)ncnc2OCCO)c1 |
| < 0.001 nM | CSc1cnc(OCCOc2ncnc(NS(=O)(=O)c3ccc(C(C)(C)C)cc3)c2-c2ccc(C)cc2)nc1 [listing 1 of 2 here] |
| 0.036 nM | Cc1ccc(-c2c(NS(=O)(=O)c3ccc(C(C)(C)C)cc3)ncnc2OCCOc2ncc(-c3ccccn3)cn2)cc1 |
| 0.16 nM | Cc1ccc(-c2c(NS(=O)(=O)c3ccc(C(C)C)cc3)ncnc2OCCOc2ncc(Br)cn2)cc1 |
| 15.2 nM | COc1cccc(Oc2c(NS(=O)(=O)c3ccc(C(C)(C)C)cc3)ncnc2OCCOc2ccc3ccccc3n2)c1 |
| 0.013 nM | CCc1ccc(-c2c(NS(=O)(=O)c3ccc(C(C)(C)C)cc3)ncnc2OCCOc2ncc(SC)cn2)cc1 |
| < 0.001 nM | Cc1ccc(-c2c(NS(=O)(=O)c3ccc(C(C)(C)C)cc3)ncnc2OCCOc2ncc(-c3cccs3)cn2)cc1 [listing 1 of 2 here] |
| > 100 nM | COc1cccc(Oc2c(NS(=O)(=O)c3ccc(C(C)(C)C)cc3)ncnc2OCCCc2ncccn2)c1 |
| 9.9 nM | CSc1cnc(OCCOc2ncnc(NS(=O)(=O)c3ccc(C(C)(C)C)cc3)c2-c2ccncc2)nc1 |

The compounds below were run against T1, Endothelin receptor type B (assay: In vitro for specific binding of [125I]ET1 to GHcell expressed in Endothelin B receptor). Settings: not given.

| IC50 | SMILES |
| --- | --- |
| 7 nM | Cc1ccc(-c2c(NS(=O)(=O)c3ccc(C(C)(C)C)cc3)ncnc2OCCOc2ncc(-c3ccco3)cn2)cc1 |
| 28 nM | Cc1ccc(-c2c(NS(=O)(=O)c3ccc(C(C)(C)C)cc3)ncnc2OCCOc2ncc(Cl)cn2)cc1 |
| 220 nM | CSc1cnc(OCCOc2ncnc(NS(=O)(=O)c3ccc(C(C)(C)C)cc3)c2-c2ccc(C)cc2)nc1 [listing 2 of 2 here] |
| 3.8 nM | Cc1ccc(-c2c(NS(=O)(=O)c3ccc(C(C)(C)C)cc3)ncnc2OCCOc2ncc(-c3cccs3)cn2)cc1 [listing 2 of 2 here] |
| 240 nM | COc1cnc(OCCOc2ncnc(NS(=O)(=O)c3ccc(C(C)(C)C)cc3)c2-c2ccc(C)cc2)nc1 |
| 38 nM | Cc1ccc(-c2c(NS(=O)(=O)c3ccc(C(C)(C)C)cc3)ncnc2OCCOc2ncc(Br)cn2)cc1 [listing 2 of 2 here] |
